Results on 11 molecules are retold here after ChEMBL document CHEMBL1275307, “Design, synthesis and biological evaluation of 1,3,4-oxadiazole derivatives” (2010).

Holding throughout (type): functional
For assay [1], the system named is Escherichia coli. Put plainly: Antimicrobial activity against Escherichia coli MTCC 443 after 24 hrs by disk diffusion method. The method, boiled down: (§1)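 Paper discs (6.25 mm diameter; Whatman no.1, dry-heat sterilized 140 °C, 1 h) soaked in test compound at a known concentration, placed on nutrient agar seeded with organism; solvent and growth controls plus ciprofloxacin standard included. Plates inverted, incubated 24 h at 37 °C; inhibition zone diameters measured and compared with controls.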

Assay [2] has as its system Staphylococcus epidermidis. Put plainly: Antimicrobial activity against Staphylococcus epidermidis ATCC 12228 after 24 hrs by disk diffusion method. The method, boiled down: as §1
Assay [3] concerns Staphylococcus aureus. The experiment in a line: Antimicrobial activity against Staphylococcus aureus ATCC 25923 after 24 hrs by disk diffusion method. Put shortly:
as §1

For `S=c1[nH]nc(-c2ccccc2)o1`, the “inhibition zone (IZ)” value in assay [1] is on record as 20 mm; in assay [2], 18 mm; in assay [3], 22 mm.
The like results for `CC(=O)Oc1ccccc1-c1nnc(S)o1` were, in that order, 25 mm, 26 mm and 24 mm.
For the molecule `Cc1ccc(-c2nnc(S)o2)cc1`, the “inhibition zone (IZ)” value in assay [1] was 19 mm; in assay [2], 16 mm; in assay [3], 20 mm.
For `Sc1nnc(-c2cccnc2)o1` the same measures were 21 mm, 26 mm and 25 mm.
For `Cc1ccc(-c2nnc(-c3ccccc3O)o2)cc1` the same measures were 19 mm, 22 mm and 20 mm.
The like results for `Cc1ccccc1-c1nnc(-c2ccccc2O)o1` were, in that order, 23 mm, 24 mm and 23 mm.
For the molecule `Oc1ccccc1-c1nnc(-c2ccccc2)o1`, the figures for the “inhibition zone (IZ)” value in assay [1], in assay [2] and in assay [3] were 19 mm, 18 mm and 21 mm, respectively.
For `c1ccc(-c2nnc(-c3cccnc3)o2)cc1` the same measures were 24 mm, 25 mm and 24 mm.
For `Oc1ccccc1-c1nnc(Cc2ccc3ccccc3c2)o1` the same measures were 21 mm, 25 mm and 23 mm.
For `Oc1ccccc1-c1nnc(S)o1` the same measures were 18 mm, 22 mm and 24 mm.
As to `O=C(O)c1cn(C2CC2)c2cc(N3CCNCC3)c(F)cc2c1=O` [CIPROFLOXACIN], the “inhibition zone (IZ)” value in assay [2] amounted to 30 mm; in assay [3] it was 29 mm.
